According to ChEMBL document CHEMBL4706580, “4-Amino-1,2,4-triazole-3-thione-derived Schiff bases as metallo-β-lactamase inhibitors” (Eur J Med Chem, 2020):
Calls of active or inactive are those of the source. The calls are words filed in the database; no cut-off is given here.

Legend:
[1] = Binding affinity to beta-lactamase VIM-2 expressed in Escherichia coli BL21(DE3) assessed as association constant at 25 degC by isothermal titration calorimetry
In short: (§1)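 VIM-2 (19 μM) in 10 mM HEPES-NaOH, 0.15 M NaCl, 50 μM ZnSO4, pH 7.5, DMSO matched to ligand (1-2% final). One 0.5 μl then 19 × 2 μl injections of compound (200-400 μM), 150 s apart, 25 °C. Buffer dilution heats subtracted; nonlinear least-squares fit for n, Ka, ΔH; compound concentration adjusted in fitting so n ≈ 1.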

[2] = Binding affinity to beta-lactamase VIM-2 expressed in Escherichia coli BL21(DE3) assessed as dissociation constant at 25 degC by isothermal titration calorimetry; in short: as §1
[3] = Binding affinity to beta-lactamase VIM-2 expressed in Escherichia coli BL21(DE3) assessed as change in entropy at 25 degC by isothermal titration calorimetry; in short: as §1
[4] = Inhibition of beta-lactamase VIM-2 (unknown origin) expressed in Escherichia coli LZ2310 assessed as potentiation of cefoxitin antibacterial activity by measuring cefoxitin induced diameter of inhibition zone at 40 uM incubated for 18 hrs by disk diffusion method (reference value: 14 mm)
In short: (§2)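 Efflux-deficient E. coli LZ2310 (NorE, MdfA, AcrA knocked out) carrying pLB-II with the cloned MBL gene. Mueller-Hinton, CLSI disk diffusion; antibiotic disks (30 µg cefoxitin for VIM-2, 10 µg ampicillin for VIM-4, 30 µg ceftazidime for NDM-1/IMP-1) loaded with inhibitor in DMSO (≤15 µL). Zone diameter after 18 h, 35 ± 1 °C; DMSO and 220 µg EDTA controls. Triplicate.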

[5] = Binding affinity to beta-lactamase VIM-2 expressed in Escherichia coli BL21(DE3) assessed as Gibbs free energy at 25 degC by isothermal titration calorimetry; in short: as §1
[6] = Binding affinity to beta-lactamase VIM-2 expressed in Escherichia coli BL21(DE3) assessed as change in enthalpy at 25 degC by isothermal titration calorimetry; in short: as §1
[7] = Inhibition of beta-lactamase CphA (unknown origin) expressed in Escherichia coli BL21(DE3) using imipenem as substrate by measuring substrate hydrolysis at 100 uM by spectrophotometric analysis
In short: (§3)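 Enzyme 0.2–0.8 nM in 15 mM cacodylate pH 6.5, no added zinc, pre-incubated 30 min at 21 °C with inhibitor (100 μM screen). Imipenem substrate added from 10 mM stock; hydrolysis at 300 nm, 30 °C. Residual activity vs three uninhibited samples; Ki (1–100 μM inhibitor) by Hanes linearization, competitive model. Triplicate.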

[8] = Inhibition of beta-lactamase IMP-1 (unknown origin) expressed in Escherichia coli BL21(DE3) using imipenem as substrate by measuring substrate hydrolysis by spectrophotometric analysis
In short: (§4)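 Purified enzyme (overproduced in E. coli BL21(DE3), pET-9a; ion-exchange and gel filtration), 1-70 nM final. Reporter substrate 150 μM imipenem, read at 300 nm, 30 °C, 50 mM HEPES pH 7.5. Single-point screen at 100 or 200 μM; Ki from v0/vi vs [I] (0.5–1,000 μM final) assuming competitive inhibition, or Dixon plot. Triplicate.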

[9] = Inhibition of beta-lactamase NDM-1 (unknown origin) expressed in Escherichia coli LZ2310 assessed as potentiation of ceftazidime antibacterial activity by measuring ceftazidime induced diameter of inhibition zone at 40 uM incubated for 18 hrs by disk diffusion method (reference value: 15 mm); in short: as §2
[10] = Inhibition of beta-lactamase NDM1 (unknown origin) expressed in Escherichia coli BL21(DE3) using cefotaxime/nitrocefin as substrate by measuring substrate hydrolysis by spectrophotometric analysis
In short: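 His-tagged enzyme from E. coli BL21(DE3) pET-15b, affinity-purified, 1-70 nM final. Reporter substrate 120 μM cefotaxime (260 nm) or 100 μM nitrocefin (482 nm), 30 °C, 50 mM HEPES pH 7.5. Inhibitor 0.5–1,000 μM final; competitive Ki from v0/vi vs [I] slope or Dixon plot. Triplicate.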

[11] = Inhibition of beta-lactamase VIM2 (unknown origin) expressed in Escherichia coli BL21(DE3) using imipenem as substrate by measuring substrate hydrolysis by spectrophotometric analysis; in short: as §4
[12] = Inhibition of beta-lactamase VIM4 (unknown origin) expressed in Escherichia coli BL21(DE3) using imipenem as substrate by measuring substrate hydrolysis by spectrophotometric analysis; in short: as §4
[13] = Inhibition of beta-lactamase L1 (unknown origin) expressed in Escherichia coli BL21(DE3) using nitrocefin as substrate by measuring substrate hydrolysis preincubated for 30 mins by spectrophotometric analysis
In short: (§5)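 Enzyme 0.2–0.8 nM in 25 mM HEPES pH 7.5 with 50 μM ZnCl2 final, pre-incubated 30 min at 21 °C with inhibitor (100 μM screen). Nitrocefin 100 μM final, read at 482 nm, 30 °C. Residual activity vs three uninhibited samples; Ki (1–100 μM inhibitor) from Hanes linearization, competitive model. Triplicate.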

[14] = Inhibition of beta-lactamase IMP-1 (unknown origin) expressed in Escherichia coli LZ2310 assessed as potentiation of ceftazidime antibacterial activity by measuring ceftazidime induced diameter of inhibition zone at 40 uM incubated for 18 hrs by disk diffusion method (reference value: 9 mm); in short: as §2
[15] = Inhibition of beta-lactamase CphA (unknown origin) expressed in Escherichia coli BL21(DE3) using imipenem as substrate by measuring substrate hydrolysis at 200 uM by spectrophotometric analysis
[16] = molecular target: Hydroxyacylglutathione hydrolase (Homo sapiens); experiment: Inhibition of human Glyoxalase II expressed in Escherichia coli BL21 (DE3)
[17] = Inhibition of beta-lactamase CphA (unknown origin) expressed in Escherichia coli BL21(DE3) using imipenem as substrate by measuring substrate hydrolysis by spectrophotometric analysis; in short: as §3
[18] = Inhibition of beta-lactamase IMP-1 (unknown origin) expressed in Escherichia coli BL21(DE3) using imipenem as substrate by measuring substrate hydrolysis at 200 uM by spectrophotometric analysis; in short: as §4
[19] = Inhibition of beta-lactamase IMP-1 (unknown origin) expressed in Escherichia coli BL21(DE3) using imipenem as substrate by measuring substrate hydrolysis at 100 uM by spectrophotometric analysis; in short: as §4
[20] = Inhibition of beta-lactamase VIM-4 (unknown origin) expressed in Escherichia coli LZ2310 assessed as potentiation of ampicillin antibacterial activity by measuring ampicillin induced diameter of inhibition zone at 40 uM incubated for 18 hrs by disk diffusion method (reference value: 6 mm); in short: as §2
[21] = Inhibition of beta-lactamase NDM1 (unknown origin) expressed in Escherichia coli BL21(DE3) using cefotaxime/nitrocefin as substrate by measuring substrate hydrolysis at 200 uM by spectrophotometric analysis
[22] = Inhibition of beta-lactamase NDM1 (unknown origin) expressed in Escherichia coli BL21(DE3) using cefotaxime/nitrocefin as substrate by measuring substrate hydrolysis at 100 uM by spectrophotometric analysis
[23] = Inhibition of beta-lactamase NDM-1 (unknown origin) expressed in Escherichia coli LZ2310 assessed as potentiation of ceftazidime antibacterial activity by measuring ceftazidime induced diameter of inhibition zone at 80 uM incubated for 18 hrs by disk diffusion method (reference value: 15 mm); in short: as §2
[24] = Inhibition of beta-lactamase VIM2 (unknown origin) expressed in Escherichia coli BL21(DE3) using imipenem as substrate by measuring substrate hydrolysis at 100 uM by spectrophotometric analysis; in short: as §4
[25] = Inhibition of beta-lactamase L1 (unknown origin) expressed in Escherichia coli BL21(DE3) using nitrocefin as substrate by measuring substrate hydrolysis at 100 uM preincubated for 30 mins by spectrophotometric analysis; in short: as §5
[26] = Inhibition of beta-lactamase VIM2 (unknown origin) expressed in Escherichia coli BL21(DE3) using imipenem as substrate by measuring substrate hydrolysis at 200 uM by spectrophotometric analysis; in short: as §4
[27] = Inhibition of beta-lactamase L1 (unknown origin) expressed in Escherichia coli BL21(DE3) using nitrocefin as substrate by measuring substrate hydrolysis at 200 uM preincubated for 30 mins by spectrophotometric analysis
[28] = Inhibition of beta-lactamase VIM-2 (unknown origin) expressed in Escherichia coli LZ2310 assessed as potentiation of cefoxitin antibacterial activity by measuring cefoxitin induced diameter of inhibition zone at 80 uM incubated for 18 hrs by disk diffusion method (reference value: 14 mm); in short: as §2

SMILES	Ka [1]	Kd [2]	-TdeltaS [3]	inhibition zone (IZ) [4]	deltaG [5]	deltaH [6]	Ki [10]	Ki [11]	Ki [12]	Ki [13]	IC50 [16]	Ki [17]	inhibition [18]	inhibition [19]	inhibition zone (IZ) [20]	inhibition [22]	inhibition [25]	further results
O=C(O)c1ccccc1/C=N/n1c(-c2ccc3ccccc3c2)n[nH]c1=S	1.4 10^6/M	0.713 µM	21.3 kJ/mol	15 mm	-35.1 kJ/mol	-13.8 kJ/mol	2.3 µM	0.7 µM	0.4 µM	4.62 µM	13.2 µM	–	–	–	–	–	–	inhibition [7]: inactive; Ki [8]: 10.6 µM; inhibition zone (IZ) [9]: 15 mm; inhibition zone (IZ) [14]: 9 mm; inhibition [15]: inactive
O=C(O)c1ccccc1/C=N/n1c(-c2ccccc2)n[nH]c1=S	1.9 10^6/M	0.519 µM	20.5 kJ/mol	20 mm	-35.6 kJ/mol	-15.1 kJ/mol	38 µM	2.7 µM	1.4 µM	5 µM	25.5 µM	58 µM	inactive	inactive	–	–	–	–
COc1ccc(O)c(-c2n[nH]c(=S)n2/N=C/c2ccccc2C(=O)O)c1	2.6 10^6/M	0.389 µM	10 kJ/mol	14 mm	-36.4 kJ/mol	-26.4 kJ/mol	27 µM	0.7 µM	0.5 µM	9 µM	–	13 µM	inactive	inactive	6 mm	–	–	–
Cc1ccccc1-c1n[nH]c(=S)n1/N=C/c1ccc(O)cc1O	–	–	–	14 mm	–	–	–	7 µM	0.4 µM	31 µM	19 µM	62 µM	–	–	6 mm	inactive	–	inhibition [21]: inactive
O=C(O)c1ccccc1/C=N/n1c(-c2ccc(Cl)cc2)n[nH]c1=S	–	–	–	–	–	–	7.6 µM	–	7 µM	–	–	–	inactive	inactive	–	–	60%	inhibition zone (IZ) [23]: 15 mm; inhibition [24]: inactive; inhibition [26]: inactive
Cc1ccccc1-c1n[nH]c(=S)n1/N=C/c1ccc(O)c(C(=O)O)c1	7.7 10^6/M	1.3 µM	-4.6 kJ/mol	14 mm	-33.5 kJ/mol	-38.1 kJ/mol	–	2 µM	1.4 µM	13 µM	–	–	–	45%	6 mm	–	–	inhibition [7]: 39%
O=C(O)c1ccccc1/C=N/n1c(-c2cc(Cl)cc(Cl)c2)n[nH]c1=S	1.2 10^6/M	0.863 µM	18 kJ/mol	14 mm	-34.3 kJ/mol	-13 kJ/mol	30 µM	3 µM	0.8 µM	3 µM	–	4 µM	–	53%	6 mm	–	–	–
Oc1ccc(/C=N/n2c(-c3cccc(Br)c3)n[nH]c2=S)c(O)c1	3.1 10^6/M	0.323 µM	-6.69 kJ/mol	–	-36.8 kJ/mol	-43.5 kJ/mol	–	0.62 µM	13 µM	–	–	–	inactive	inactive	–	45%	inactive	inhibition [27]: inactive
Oc1ccc(/C=N/n2c(-c3ccccc3O)n[nH]c2=S)c(O)c1	3.4 10^6/M	2.98 µM	-8.79 kJ/mol	14 mm	-31.4 kJ/mol	-40.2 kJ/mol	–	2 µM	0.5 µM	–	–	6 µM	inactive	inactive	6 mm	inactive	31%	inhibition [21]: inactive
Oc1ccc(/C=N/n2c(-c3ccccc3-c3ccccc3)n[nH]c2=S)c(O)c1	–	–	–	–	–	–	6.4 µM	4.5 µM	9 µM	–	–	–	–	–	–	–	inactive	inhibition zone (IZ) [28]: 14 mm; Ki [8]: 12 µM; inhibition zone (IZ) [23]: 15 mm; inhibition [27]: inactive
Cc1ccccc1-c1n[nH]c(=S)n1/N=C/c1ccc(OCc2ccccc2)cc1	–	–	–	–	–	–	–	–	2.1 µM	12 µM	5.9 µM	22 µM	–	–	6 mm	inactive	–	Ki [8]: 0.3 µM; inhibition [21]: inactive; inhibition [24]: inactive; inhibition zone (IZ) [14]: 9 mm; inhibition [26]: inactive
